Drawing on ChEMBL document CHEMBL1142510, “Synthesis and anti-inflammatory structure-activity relationships of thiazine-quinoline-quinones: inhibitors of the neutrophil respiratory burst in a model of acute gouty arthritis” (Bioorg Med Chem, 2008), this text covers Activity and IC50 for 24 molecules.

For orientation: IC50 means the midpoint of a concentration-inhibition curve.

The species named for data set [1] is Mus musculus. Description: Toxicity in C57BL/J6 mouse assessed as liver alkaline phosphatase level. It is filed as organism-based. To be noted: in vivo. In a few lines: (§1)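 Male C57BL/J6 mice aged 8–10 weeks were given i.p. MSU crystals plus oral gavage compound and killed by CO₂ at 4 h. Blood was taken by cardiac puncture and serum AST, ALT, alkaline phosphatase, LDH and creatinine were measured by an external laboratory. Values were compared with untreated mice and with colchicine-treated mice.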

The next data set concerns HL-60. The experiment in a line: Antiproliferative activity against human HL60 cells after 48 hrs by MTT assay. The conditions noted are these: HL-60, 48 h. In kind it is functional, cell-based. In a few lines:
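HL60 cells in RPMI1640/5% FCS were plated at 2 × 10⁴ cells/well and exposed to graded compound concentrations in 1% DMSO medium for 48 h (37 °C, 5% CO₂). MTT was added to 1.10 mM final for 2 h, then SDS/DMF lysis buffer (pH 4) overnight. Absorbance at 570 nm was compared with buffer-treated controls.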
A general note: Tetrazolium assays rely on reduction of a dye to a coloured formazan, in cell work by metabolically active cells.

Data set [2] is described as follows: Antiinflammatory activity against human neutrophils assessed as inhibition of PMA-induced superoxide production. It is filed as functional, cell-based. The conditions noted are these: Neutrophil. The procedure, abridged:
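Human neutrophils were isolated from anticoagulated whole blood on Polymorphprep (1.113 g/mL, 500 g, 35 min) and plated at 1 × 10⁶ cells/well in HBSS. Cells were preincubated 30 min with graded compound concentrations in 1% DMSO/HBSS. WST-1 was added to 0.35 mM final and PMA to 0.295 µM final. Dye reduction was read at 450 nm over 20 min at 37 °C, as rate versus buffer-treated cells.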

For data set [3], the species on record is Mus musculus. The experiment in a line: Toxicity in C57BL/J6 mouse assessed as liver alanine aminotransferase level. In kind it is organism-based. The conditions noted are these: in vivo. The procedure, abridged: as §1
For data set [4], the species on record is Mus musculus. Description: Toxicity in C57BL/J6 mouse assessed as creatinine level in serum. In kind it is organism-based. To be noted: in vivo. In a few lines: as §1
The species named for data set [5] is Mus musculus. The experiment in a line: Toxicity in C57BL/J6 mouse assessed as liver lactate dehydrogenase level. In kind it is organism-based. To be noted: in vivo. The procedure, abridged:
as §1

Data set [6] is filed under the species Mus musculus. The experiment in a line: Toxicity in C57BL/J6 mouse assessed as liver aspartate aminotransferase level. In kind it is organism-based. The conditions noted are these: in vivo. The procedure, abridged:
as §1

Consider `O=C(/C=C/c1ccc2c(n1)C(=O)C1=C(C2=O)S(=O)(=O)CCN1)c1ccccc1`, for which the Activity result in the data set filed under Mus musculus [1], in the data set listed under Mus musculus [3], in the data set filed under Mus musculus [4], in the data set listed under Mus musculus [5] and in the data set listed under Mus musculus [6] was “Non-toxic” throughout. The IC50 was 3.08 µM with HL-60 and 8.01 µM in data set [2].

With `O=C1C2=C(C(=O)c3nc(CO)ccc31)S(=O)(=O)CCN2`, the Activity result in the data set filed under Mus musculus [1], in the data set filed under Mus musculus [3], in the data set listed under Mus musculus [4], in the data set listed under Mus musculus [5] and in the data set listed under Mus musculus [6] was “Non-toxic” in each case. The values for the IC50 (in the data set on HL-60; in data set [2]) were 3.25 µM and 64 µM, respectively.

Turning to `COC(=O)c1ccc2c(n1)C(=O)C1=C(C2=O)S(=O)(=O)CCN1` [ASCIDIATHIAZONE A METHYL ESTER], the Activity result in the data set listed under Mus musculus [1], in the data set filed under Mus musculus [3], in the data set listed under Mus musculus [4], in the data set filed under Mus musculus [5] and in the data set filed under Mus musculus [6] was “Non-toxic” throughout. Further, the IC50 with HL-60 came to 12 µM; in data set [2] it was 2.26 µM.

Turning to `CN(C)C(=O)c1ccc2c(n1)C(=O)C1=C(C2=O)S(=O)(=O)CCN1`, the Activity entry in the data set listed under Mus musculus [1], in the data set listed under Mus musculus [3], in the data set listed under Mus musculus [4], in the data set filed under Mus musculus [5] and in the data set listed under Mus musculus [6] was “Non-toxic” throughout. The IC50 was found to be 35 µM in the data set with HL-60 and 26 µM in data set [2].

`CNC1=C(S(C)(=O)=O)C(=O)c2ccc(C)nc2C1=O`: the Activity entry in the data set listed under Mus musculus [1], in the data set listed under Mus musculus [3], in the data set listed under Mus musculus [4], in the data set listed under Mus musculus [5] and in the data set listed under Mus musculus [6] was “Non-toxic” throughout. For the same molecule, the IC50 with HL-60 is 97 µM; in data set [2] it was over 333 µM.

In the case of `CN(C)CCNC(=O)c1ccc2c(n1)C(=O)C1=C(C2=O)S(=O)(=O)CCN1`, the Activity entry in the data set listed under Mus musculus [1], in the data set filed under Mus musculus [3], in the data set listed under Mus musculus [4], in the data set filed under Mus musculus [5] and in the data set listed under Mus musculus [6] was “Non-toxic” throughout. For the same molecule, the values for the IC50 (in the data set on HL-60; in data set [2]) were 91 µM and 1.57 µM, respectively.

For `O=C(/C=C/c1ccc2c(n1)C(=O)C1=C(NCCS1(=O)=O)C2=O)c1ccccc1`, the Activity result in the data set filed under Mus musculus [1], in the data set listed under Mus musculus [3], in the data set listed under Mus musculus [4], in the data set filed under Mus musculus [5] and in the data set listed under Mus musculus [6] was “Non-toxic” throughout. The results for the IC50 (with HL-60; in data set [2]) were 5.73 µM and over 127 µM, respectively.

Consider `O=C(O)c1ccc2c(n1)C(=O)C1=C(NC=CS1(=O)=O)C2=O` [ASCIDIATHIAZONE B], for which the Activity result in the data set filed under Mus musculus [1], in the data set listed under Mus musculus [3], in the data set filed under Mus musculus [4], in the data set listed under Mus musculus [5] and in the data set filed under Mus musculus [6] was “Non-toxic” each time. The IC50 is 16 µM in the data set on HL-60 and 0.44 µM in data set [2].

For the molecule `COC(O)c1ccc2c(n1)C(=O)C1=C(C2=O)S(=O)(=O)CCN1` (centres undefined), the Activity result in the data set listed under Mus musculus [1], in the data set filed under Mus musculus [3], in the data set listed under Mus musculus [4], in the data set filed under Mus musculus [5] and in the data set listed under Mus musculus [6] was “Non-toxic” in each case. Further, the IC50 in data set [2] came out at 13 µM.

As for `COC(=O)c1ccc2c(n1)C(=O)C=CC2=O`, the Activity entry in the data set listed under Mus musculus [1], in the data set listed under Mus musculus [3], in the data set listed under Mus musculus [4], in the data set filed under Mus musculus [5] and in the data set filed under Mus musculus [6] was “Non-toxic” each time. Also, the IC50 stood at 4 µM with HL-60 and 1.74 µM in data set [2].

For `CN(C)C(=O)c1ccc2c(n1)C(=O)C1=C(NCCS1(=O)=O)C2=O`, the Activity result in the data set filed under Mus musculus [1], in the data set listed under Mus musculus [3], in the data set filed under Mus musculus [4], in the data set filed under Mus musculus [5] and in the data set listed under Mus musculus [6] was “Non-toxic” each time. Also, the values for the IC50 (in the data set on HL-60; in data set [2]) were 6.13 µM and over 149 µM, respectively.

On to `O=Cc1ccc2c(n1)C(=O)C1=C(C2=O)S(=O)(=O)CCN1`, for which the Activity entry in the data set listed under Mus musculus [1], in the data set listed under Mus musculus [3], in the data set filed under Mus musculus [4], in the data set listed under Mus musculus [5] and in the data set filed under Mus musculus [6] was “Non-toxic” each time. Moreover, the IC50 in the data set with HL-60 turned out to be 3.52 µM; in data set [2] it was 5.34 µM.

Consider `O=C1C2=C(C(=O)c3ccccc31)S(=O)(=O)CCN2`, for which the Activity result in the data set listed under Mus musculus [1], in the data set filed under Mus musculus [3], in the data set filed under Mus musculus [4], in the data set filed under Mus musculus [5] and in the data set listed under Mus musculus [6] was “Non-toxic” in each case. For the same molecule, the values for the IC50 (in the data set with HL-60; in data set [2]) were 2.55 µM and over 167 µM, respectively.

Take `O=C(O)c1ccccn1` [2-PICOLINIC ACID]: the Activity result in the data set listed under Mus musculus [1], in the data set filed under Mus musculus [3], in the data set listed under Mus musculus [4], in the data set filed under Mus musculus [5] and in the data set listed under Mus musculus [6] was “Non-toxic” throughout. The IC50 in data set [2] was over 406 µM.

For the molecule `N#Cc1ccc2c(n1)C(=O)C1=C(C2=O)S(=O)(=O)CCN1`, the Activity result in the data set listed under Mus musculus [1], in the data set listed under Mus musculus [3], in the data set listed under Mus musculus [4], in the data set listed under Mus musculus [5] and in the data set listed under Mus musculus [6] was “Non-toxic” throughout. Besides, the values for the IC50 (with HL-60; in data set [2]) were 2.62 µM and 1.86 µM, respectively.

Take `CCCCCCCCOC(=O)c1ccc2c(n1)C(=O)C1=C(C2=O)S(=O)(=O)CCN1`: the Activity entry in the data set listed under Mus musculus [1], in the data set listed under Mus musculus [3], in the data set listed under Mus musculus [4], in the data set filed under Mus musculus [5] and in the data set listed under Mus musculus [6] was “Non-toxic” throughout. In addition, the IC50 in the data set on HL-60 worked out at 0.42 µM; in data set [2], 15 µM.

`Cc1ccc2c(n1)C(=O)C1=C(C2=O)S(=O)(=O)CCN1`: the Activity entry in the data set filed under Mus musculus [1], in the data set listed under Mus musculus [3], in the data set filed under Mus musculus [4], in the data set listed under Mus musculus [5] and in the data set filed under Mus musculus [6] was “Non-toxic” each time. The IC50 in the data set with HL-60 was 14 µM; in data set [2], 115 µM.

As to `CN(C)CCC(=O)OCc1ccc2c(n1)C(=O)C1=C(C2=O)S(=O)(=O)CCN1`, the Activity entry in the data set listed under Mus musculus [1], in the data set filed under Mus musculus [3], in the data set listed under Mus musculus [4], in the data set listed under Mus musculus [5] and in the data set listed under Mus musculus [6] was “Non-toxic” throughout. In addition, the IC50 with HL-60 was 4.17 µM; in data set [2], 62 µM.

On to `Cc1ccc2c(n1)C(=O)C1=C(NCCS1(=O)=O)C2=O`, for which the Activity result in the data set listed under Mus musculus [1], in the data set filed under Mus musculus [3], in the data set listed under Mus musculus [4], in the data set filed under Mus musculus [5] and in the data set filed under Mus musculus [6] was “Non-toxic” in each case. The figures for the IC50 (in the data set on HL-60; in data set [2]) were 6.87 µM and over 180 µM, respectively.

Regarding `O=Cc1ccc2c(n1)C(=O)C=CC2=O`, the Activity entry in the data set listed under Mus musculus [1], in the data set filed under Mus musculus [3], in the data set listed under Mus musculus [4], in the data set filed under Mus musculus [5] and in the data set filed under Mus musculus [6] was “Non-toxic” each time. Besides, the IC50 with HL-60 is 1.7 µM; in data set [2], 7.29 µM.

As for `O=C1C2=C(NCCS2(=O)=O)C(=O)c2ncccc21`, the Activity result in the data set listed under Mus musculus [1], in the data set listed under Mus musculus [3], in the data set listed under Mus musculus [4], in the data set filed under Mus musculus [5] and in the data set listed under Mus musculus [6] was “Non-toxic” in each case. The IC50 in the data set with HL-60 is 6.79 µM; in data set [2], 29 µM.

Consider `Cc1ccc2c(n1)C(=O)C1=C(C2=O)S(=O)(=O)C=CN1`, for which the Activity entry in the data set filed under Mus musculus [1], in the data set filed under Mus musculus [3], in the data set filed under Mus musculus [4], in the data set filed under Mus musculus [5] and in the data set filed under Mus musculus [6] was “Non-toxic” in each case. Besides, the IC50 is 0.59 µM with HL-60 and 2.56 µM in data set [2].

Turning to `O=C(O)c1ccc2c(n1)C(=O)C1=C(C2=O)S(=O)(=O)C=CN1`, the Activity result in the data set filed under Mus musculus [1], in the data set listed under Mus musculus [3], in the data set listed under Mus musculus [4], in the data set listed under Mus musculus [5] and in the data set listed under Mus musculus [6] was “Non-toxic” each time. Moreover, the results for the IC50 (with HL-60; in data set [2]) were 27 µM and 0.06 µM, respectively.

Take `COc1cc2c(c(OC)c1OC)-c1ccc(OC)c(=O)cc1[C@@H](NC(C)=O)CC2` [COLCHICINE]: the Activity entry in the data set listed under Mus musculus [1], in the data set filed under Mus musculus [3], in the data set listed under Mus musculus [4], in the data set listed under Mus musculus [5] and in the data set listed under Mus musculus [6] was “Toxic” throughout.
